FGF22 binding: binders of recombinant human FGF22 by thermal shift; AID 651658; activity (Tm shift, normalised), % at 9.99 µM; 340,000 tested, 1.5% active; SYPRO orange fluorescence; percent of sucrose octasulfate shift, DMSO zero; Q9HCT0;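 active = mean Tm shift, scaled 0 neutral to 100 positive control, at about 1.3% or above, every replicate too, limit read from the data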
Target sequence (Q9HCT0 whole entry, looked up): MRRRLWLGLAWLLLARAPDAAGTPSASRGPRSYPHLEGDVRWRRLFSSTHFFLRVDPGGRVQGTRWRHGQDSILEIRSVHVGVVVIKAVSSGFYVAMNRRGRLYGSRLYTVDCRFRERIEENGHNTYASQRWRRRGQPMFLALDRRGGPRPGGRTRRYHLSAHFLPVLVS
F508del corr: correctors of CFTR F508del function in bronchial epithelial cells; AID 720511; activity (quench increase), % at 7.58 µM; 350,000 tested, 0.36% active; CFBE cells, YFP halide quenching; stimulated with forskolin plus potentiator P3; % fluorescence drop versus neutral controls;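 active = mean added fluorescence quench of at least 8% versus neutral control, with both replicates also reaching 8%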;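 note: cells transiently co-express mutant CFTR-F508del with the halide-sensitive YFP; corrector assay measuring rescue of mutant channel to the surface after 24 h compound exposure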
S100A4 MyoIIA: blocks human S100A4 binding to myosin IIA peptide | P26447 | S100A4/TAMRA-MyoIIA peptide fluorescence polarization | inhibition, % at 10.7 µM | 360,000 tested, 0.14% active | AID 652163;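 active = mean inhibition of at least 70% across replicates, with every replicate also reaching that level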
Target sequence (P26447 whole entry, looked up): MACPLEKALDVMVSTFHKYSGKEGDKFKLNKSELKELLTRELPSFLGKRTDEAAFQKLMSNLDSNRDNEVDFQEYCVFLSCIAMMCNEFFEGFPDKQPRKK
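Test system – S100A4 monomer (human) · Compound – single-point compound testing · Schedule – 5 min incubation before reading · Probe or stimulus – TAMRA-labelled myosin IIA heavy-chain peptide probe, 5 nM · Benchmarks – neutral control DMSO, positive control TFP · Medium – Calcium-containing HEPES buffer, pH 7.2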
dFosB activator: enhances mouse delta FosB homodimer DNA binding; P13346; purified delta FosB, TAMRA-CDK5 oligo fluorescence polarization; percent of positive-control signal above neutral wells; activation, % at 25 µM; 340,000 tested, 0.99% active;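 active = mean activation above about 17%, with every replicate also reaching it, limit read from the data, passing the limit was not always enough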
A number is an active result. The list is not random: actives were taken first. Their share in the collection is about 2.2%.

`COC(=O)c1ccc2c(=O)n(CCCCCC(=O)NCc3ccc4c(c3)OCO4)c(=O)[nH]c2c1` gave dFosB activator inactive.
NS(=O)(=O)c1ccc(CNc2ccc3ccccc3n2)cc1 was read as FGF22 binding inactive, F508del corr 8.7, S100A4 MyoIIA inactive and dFosB activator inactive.
For Cc1ccccc1-c1cnc2c(c1)C(=O)N([C@H](C)CO)C[C@@H](C)[C@H](CN(C)CC1CCOCC1)O2 the results were FGF22 binding inactive, F508del corr inactive and S100A4 MyoIIA inactive.
For C[C@@H](NC(=O)C[C@H]1C=C[C@@H](NC(=O)C2CCC2)[C@H](CO)O1)c1ccccc1 the results were FGF22 binding inactive, F508del corr inactive and S100A4 MyoIIA 100.8.
O=C(CCCCCCC(=O)c1ccccc1)c1ccccc1 was read as FGF22 binding 43, F508del corr inactive, S100A4 MyoIIA inactive and dFosB activator inactive.
N#Cc1cccc(-c2ccc(C3[C@H]4CNC[C@@H]3N4C(=O)Nc3ccc(F)cc3)cc2)c1 (some centres not stated) was read as F508del corr inactive and S100A4 MyoIIA inactive.
For Cc1ccc(N(Cc2ccc(C(=O)NCC3CCCO3)cc2)S(C)(=O)=O)cc1C (configuration not stated) the results were FGF22 binding 43, F508del corr inactive, S100A4 MyoIIA inactive and dFosB activator inactive.
C[C@@H]1CCCCO[C@H](CN(C)S(=O)(=O)c2cccs2)[C@@H](C)CN([C@@H](C)CO)C(=O)c2cc(NS(=O)(=O)c3cccs3)ccc2O1 was read as FGF22 binding inactive, F508del corr inactive and S100A4 MyoIIA 103.
`CCc1ccc2oc(C(=O)Nc3ccc(S(N)(=O)=O)cc3)c(C)c2c1` gave FGF22 binding inactive, F508del corr inactive, S100A4 MyoIIA inactive and dFosB activator inactive.
For N#Cc1cccn1-c1nccs1 the results were FGF22 binding 43, F508del corr inactive, S100A4 MyoIIA inactive and dFosB activator inactive.
Screening Cc1ccccc1-c1ccccc1N returned FGF22 binding 44, F508del corr inactive, S100A4 MyoIIA inactive and dFosB activator inactive.
COc1ccccc1CNC(=O)C[C@H]1C[C@H]2c3cc(NC(=O)Nc4ccc(C(F)(F)F)cc4)ccc3O[C@H]2[C@@H](CO)O1 was read as FGF22 binding inactive, F508del corr inactive and S100A4 MyoIIA inactive.
Cc1nn(-c2ccccc2)c(Cl)c1/C=C1\SC(=S)NC1=O was read as dFosB activator inactive.
COc1ccc(Cc2noc(CN3CCN(c4ccc(Cl)cn4)CC3)n2)cc1OC was read as FGF22 binding inactive, F508del corr inactive, S100A4 MyoIIA inactive and dFosB activator inactive.
For O=C(C1CC1)N1C[C@@H]2[C@H](c3ccccc31)[C@H](CO)N2C(=O)c1ccccn1 the results were FGF22 binding inactive and F508del corr inactive.
`COc1ccc2noc3c2c1C(=O)c1ccccc1-3` gave FGF22 binding inactive, F508del corr 37, S100A4 MyoIIA inactive and dFosB activator inactive.
For c1ccc(-c2csc(-n3cccn3)n2)cc1 the results were FGF22 binding 43, F508del corr inactive, S100A4 MyoIIA inactive and dFosB activator inactive.
`C/C=C/c1ccc2c(c1)O[C@@H](CN(C)C(=O)Nc1ccc(C(F)(F)F)cc1)[C@@H](C)CN([C@@H](C)CO)S2(=O)=O` gave FGF22 binding 1.3, F508del corr inactive and S100A4 MyoIIA inactive.
Cc1cc(C)n2nc(C(=O)OCC(=O)c3cc(C)n(C)c3C)nc2n1 was read as dFosB activator inactive.
`CN(C)c1ccc2nc3ccc(=[N+](C)C)cc-3sc2c1` gave FGF22 binding inactive, F508del corr inactive, S100A4 MyoIIA inactive and dFosB activator 40.
For C[C@H](CO)N1C[C@H](C)[C@H](CN(C)CC2CC2)OCc2ccccc2-c2c(n(C)c3ccccc23)C1=O the results were FGF22 binding inactive, F508del corr inactive and S100A4 MyoIIA 90.
CN(C)C(=O)[C@@H]1[C@@H](CO)[C@@H]2Cn3c(cccc3=O)[C@@H]2N1C(=O)C1CCCC1 was read as F508del corr inactive and S100A4 MyoIIA inactive.

Screening data from PubChem.
